Laboratory results published in ChEMBL document CHEMBL1122393, “Potent antagonists of the antidiuretic responses to arginine-vasopressin based on modifications of [1-(beta-mercapto-beta,beta-cyclopentamethylenepropionic acid),2-D- phenylalanine,4-valine]arginine-vasopressin at position 4” (J Med Chem, 1983).
Numbered stars: 1 amine (or outer) side, 2 acyl side, 3 side chain; on linkers, the order of the positions; unused ones are H or OH. Bridge positions count the residues as written; N and C are the ends. Square brackets hold non-standard residues; d marks the D form. Peptide text beside a SMILES is read from it. X1 = O=C(CC1(S[*:2])CCCCC1)[*:1]

Columns and labels:
Rattus norvegicus [1] = organism: Rattus norvegicus; assay: In vitro anti-oxytocic potency of compound in rat uterus in presence of 0.5 mM of Mg; assay type: functional; conditions: read-out: pA2 (converted)
In short: (§1)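 Oxytocic antagonism on isolated rat uteri, with the USP posterior pituitary reference standard as agonist. Potency is expressed as a pA2 value.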

Rattus norvegicus [2] = assay: In vivo antiantidiuretic potency of compound was determined in rats; assay type: functional, organism-based; conditions: Urine, read-out: pA2 (converted)
In short: (§2)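 Antidiuretic assay in rats under ethanol anaesthesia, with the USP posterior pituitary reference standard as agonist, given intravenously. The standard was injected 20 min after antagonist, or 10 min for analogues without agonism. Two antagonist doses were used, and the effective dose (nmol/kg) was log-interpolated as the dose reducing the 2x-unit response to the 1x-unit response. In vivo pA2 = −log(effective dose/estimated volume of distribution).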

Rattus norvegicus [3] = organism: Rattus norvegicus; assay: Effective dose of compound was determined for anti-vasopressor potency in rat; assay type: functional
In short: (§3)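 Intravenous vasopressor assay in phenoxybenzamine-treated rats under urethane anaesthesia, with the USP posterior pituitary reference standard as agonist. Each antagonist was given at two doses. The effective dose (nmol/kg) is the dose that cuts the response to 2x units of agonist to the response to 1x unit given before antagonist. It was interpolated on a log scale between the two doses.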

Rattus norvegicus [4] = assay: The compound tested in vivo for anti-vasopressor potency in rats; assay type: functional, organism-based; conditions: read-out: pA2 (converted); in short: as §3
Rattus norvegicus [5] = organism: Rattus norvegicus; assay: In vitro anti-oxytocic potency of compound in rat uterus in absence of Mg; assay type: functional; conditions: read-out: pA2 (converted); in short: as §1
[6] = Ratio of anti-vasopressor ED to antidiuretic ED was determined; assay type: functional, Urine
In short: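 Ratio computed as antivasopressor effective dose divided by antiantidiuretic effective dose. Both effective doses come from intravenous rat assays and are defined as the dose (nmol/kg) that reduces the 2x-unit agonist response to the 1x-unit response.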

Rattus norvegicus [7] = organism: Rattus norvegicus; assay: Effective dose of compound was determined for antiantidiuretic potency in rats; assay type: functional, Urine; in short: as §2
[8] = Ratio of anti-oxytocic ED to antidiuretic ED was determined; assay type: functional, Urine
In short: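 Ratio computed as antioxytocic effective dose divided by antiantidiuretic effective dose. Both effective doses are defined as the dose (nmol/kg) that reduces the 2x-unit agonist response to the 1x-unit response.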

Rattus norvegicus [9] = assay: (§4) In vivo anti-oxytocic potency of compound was determined in rat uterus; assay type: functional
In short: (§5)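 Rat uterus in situ, with synthetic oxytocin as agonist. Two antagonist doses were used, and the effective dose (nmol/kg) was interpolated on a log scale as the dose reducing the 2x-unit response to the 1x-unit response.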

Rattus norvegicus [10] = assay: as §4; assay type: functional, organism-based; conditions: read-out: pA2 (converted); in short: as §5
Rattus norvegicus [11] = organism: Rattus norvegicus; assay: Effective dose of compound was determined for antiantidiuretic potency in rats; Weak agonist; assay type: functional, organism-based; conditions: Urine, filed as partial agonist
In short: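 Intravenous antidiuretic assay in rats under ethanol anesthesia. The agonist was the USP posterior pituitary reference standard, injected 20 min after the antagonist to allow recovery from initial antidiuretic responses. Antagonist was given at high and low doses. The effective dose (nmol/kg) reduces the response to 2x units of agonist to that of 1x unit given before antagonist, log-interpolated.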

Rattus norvegicus [12] = organism: Rattus norvegicus; assay: Effective dose of compound was determined for anti-vasopressor potency in rat; Weak agonist; assay type: functional, organism-based; conditions: filed as partial agonist

Row | SMILES | Kb (Rattus norvegicus [1]) [nM] | Kb (Rattus norvegicus [2]) [nM] | ED (Rattus norvegicus [3]) [nM/kg] | Kb (Rattus norvegicus [4]) [nM] | Kb (Rattus norvegicus [5]) [nM] | ED ratio [6] | ED (Rattus norvegicus [7]) [nM/kg] | ED ratio [8] | ED (Rattus norvegicus [9]) [nM/kg] | Kb (Rattus norvegicus [10]) [nM] | ED (Rattus norvegicus [11]) | ED (Rattus norvegicus [12])
1 | CCC[C@@H]1NC(=O)[C@H](Cc2ccccc2)NC(=O)[C@@H](Cc2ccccc2)NC(=O)CC2(CCCCC2)SSC[C@@H](C(=O)N2CCC[C@H]2C(=O)N[C@@H](CCCN=C(N)N)C(=O)NCC(N)=O)NC(=O)[C@H](CC(N)=O)NC1=O | 19.1 | 102 | 1.4 | 18.6 | 9.33 | 0.2 | 6.9 | – | – | – | – | –
2 | NC(=O)CC[C@@H]1NC(=O)[C@H](Cc2ccccc2)NC(=O)[C@@H](Cc2ccccc2)NC(=O)CC2(CCCCC2)SSC[C@@H](C(=O)N2CCC[C@H]2C(=O)N[C@@H](CCCN=C(N)N)C(=O)NCC(N)=O)NC(=O)[C@H](CC(N)=O)NC1=O [listing 1 of 2 here] | – | – | 0.3 | – | – | 0.07 | 4.3 | 0.9 | 4 | – | – | –
3 | NC(=O)CC[C@@H]1NC(=O)[C@H](Cc2ccccc2)NC(=O)[C@@H](Cc2ccccc2)NC(=O)CC2(CCCCC2)SSC[C@@H](C(=O)N2CCC[C@H]2C(=O)N[C@@H](CCCN=C(N)N)C(=O)NCC(N)=O)NC(=O)[C@H](CC(N)=O)NC1=O [listing 2 of 2 here] | 3.72 | 61.7 | – | 4.47 | 2.57 | – | – | – | – | 56.2 | – | –
4 | CC[C@H](C)[C@@H]1NC(=O)[C@H](Cc2ccccc2)NC(=O)[C@@H](Cc2ccccc2)NC(=O)CC2(CCCCC2)SSC[C@@H](C(=O)N2CCC[C@H]2C(=O)N[C@@H](CCCN=C(N)N)C(=O)NCC(N)=O)NC(=O)[C@H](CC(N)=O)NC1=O ([dF]FINCPRG-NH2; linker N-5 via X1) | 6.46 | 5.75 | 0.99 | 13.8 | 9.12 | 2.2 | 0.46 | 13 | 5.8 | 77.6 | – | –
5 | C[C@@H]1NC(=O)[C@H](Cc2ccccc2)NC(=O)[C@@H](Cc2ccccc2)NC(=O)CC2(CCCCC2)SSC[C@@H](C(=O)N2CCC[C@H]2C(=O)N[C@@H](CCCN=C(N)N)C(=O)NCC(N)=O)NC(=O)[C@H](CC(N)=O)NC1=O | 18.6 | 30.2 | 1.9 | 28.2 | 20.9 | 0.9 | 2.2 | – | – | – | – | –
6 | NC(=O)CNC(=O)[C@H](CCCN=C(N)N)NC(=O)[C@@H]1CCCN1C(=O)[C@@H]1CSSC2(CCCCC2)CC(=O)N[C@H](Cc2ccccc2)C(=O)N[C@@H](Cc2ccccc2)C(=O)N[C@@H](CC2CCCCC2)C(=O)N[C@@H](CC(N)=O)C(=O)N1 | 25.7 | 64.6 | 9 | 200 | 16.6 | 2 | 4.6 | – | – | – | – | –
7 | NC(=O)CNC(=O)[C@H](CCCN=C(N)N)NC(=O)[C@@H]1CCCN1C(=O)[C@@H]1CSSC2(CCCCC2)CC(=O)N[C@H](Cc2ccccc2)C(=O)N[C@@H](Cc2ccccc2)C(=O)N[C@@H](Cc2ccccc2)C(=O)N[C@@H](CC(N)=O)C(=O)N1 | 21.4 | 851 | 25 | 355 | 26.9 | 0.5 | 65 | – | – | – | – | –
8 | NC(=O)CNC(=O)[C@H](CCCN=C(N)N)NC(=O)[C@@H]1CCCN1C(=O)[C@@H]1CSSC2(CCCCC2)CC(=O)N[C@H](Cc2ccccc2)C(=O)N[C@@H](Cc2ccccc2)C(=O)N2CCC[C@H]2C(=O)N[C@@H](CC(N)=O)C(=O)N1 | 3720 | – | – | – | 1740 | – | – | – | – | – | Partial agonist | Partial agonist
9 | CC(C)[C@@H]1NC(=O)[C@H](Cc2ccccc2)NC(=O)[C@@H](Cc2ccccc2)NC(=O)CC2(CCCCC2)SSC[C@@H](C(=O)N2CCC[C@H]2C(=O)N[C@@H](CCCN=C(N)N)C(=O)NCC(N)=O)NC(=O)[C@H](CC(N)=O)NC1=O ([dF]FVNCPRG-NH2; linker N-5 via X1) | – | – | 0.58 | – | – | 0.9 | 0.67 | – | 8.9 | – | – | –
10 | C[C@@H](O)[C@@H]1NC(=O)[C@H](Cc2ccccc2)NC(=O)[C@@H](Cc2ccccc2)NC(=O)CC2(CCCCC2)SSC[C@@H](C(=O)N2CCC[C@H]2C(=O)N[C@@H](CCCN=C(N)N)C(=O)NCC(N)=O)NC(=O)[C@H](CC(N)=O)NC1=O | 9.77 | 24 | 2.9 | 41.7 | 9.12 | 1.7 | 1.7 | 1.9 | 3.2 | 44.7 | – | –
11 | CCCC[C@@H]1NC(=O)[C@H](Cc2ccccc2)NC(=O)[C@@H](Cc2ccccc2)NC(=O)CC2(CCCCC2)SSC[C@@H](C(=O)N2CCC[C@H]2C(=O)N[C@@H](CCCN=C(N)N)C(=O)NCC(N)=O)NC(=O)[C@H](CC(N)=O)NC1=O | 16.6 | 75.9 | 2.1 | 30.2 | 28.8 | 0.4 | 5.6 | – | – | – | – | –
12 | CC[C@@H]1NC(=O)[C@H](Cc2ccccc2)NC(=O)[C@@H](Cc2ccccc2)NC(=O)CC2(CCCCC2)SSC[C@@H](C(=O)N2CCC[C@H]2C(=O)N[C@@H](CCCN=C(N)N)C(=O)NCC(N)=O)NC(=O)[C@H](CC(N)=O)NC1=O | – | 11 | 1.4 | 20 | 18.6 | – | 0.77 | – | 2.4 | 30.2 | – | –
13 | NC(=O)CNC(=O)[C@H](CCCN=C(N)N)NC(=O)[C@@H]1CCCN1C(=O)[C@@H]1CSSC2(CCCCC2)CC(=O)N[C@H](Cc2ccccc2)C(=O)N[C@@H](Cc2ccccc2)C(=O)NCC(=O)N[C@@H](CC(N)=O)C(=O)N1 | 46.8 | 1410 | 11 | 162 | 17.4 | 0.11 | 97 | – | – | – | – | –
14 | CC(C)C[C@@H]1NC(=O)[C@H](Cc2ccccc2)NC(=O)[C@@H](Cc2ccccc2)NC(=O)CC2(CCCCC2)SSC[C@@H](C(=O)N2CCC[C@H]2C(=O)N[C@@H](CCCN=C(N)N)C(=O)NCC(N)=O)NC(=O)[C@H](CC(N)=O)NC1=O | 13.2 | 851 | 1.3 | 20 | – | 0.02 | 66 | – | – | – | – | –
15 | NC(=O)CNC(=O)[C@H](CCCN=C(N)N)NC(=O)[C@@H]1CCCN1C(=O)[C@@H]1CSSC2(CCCCC2)CC(=O)N[C@H](Cc2ccccc2)C(=O)N[C@@H](Cc2ccccc2)C(=O)N[C@@H](Cc2ccc(O)cc2)C(=O)N[C@@H](CC(N)=O)C(=O)N1 | 37.2 | ~2690 | 22 | 263 | 20.9 | 0.12 | ~178 | – | – | – | – | –
